Measured values as given in ChEMBL document CHEMBL1127647, “Synthesis and antiviral activities of 8-alkynyl-, 8-alkenyl-, and 8-alkyl-2'-deoxyadenosine analogues” (1994).
Values after ≈ are worked out from the molar mass of the structure shown.

Assays:
Type in all cases: functional
ESM = experiment: Minimum inhibitory concentration to reduce cytopathicity by 50% in morphology of human embryonic skin-muscle cells (ESM)
MDCK [1] = experiment: Minimum inhibitory concentration required for antiviral activity to reduce influenza B virus (Singapore) induced cytopathicity in Madin-Darby canine kidney cells (MDCK); details: Canis lupus familiaris
Summary of the method: (§1)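 Endpoint is the compound concentration that reduces virus-induced cytopathicity in the host cell monolayer by 50%.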

HEL [2] = experiment: Minimum inhibitory concentration to reduce cytopathicity by 50% in proliferation of human embryonic lung cells (HEL)
Summary of the method: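 Host cell toxicity is read as the compound concentration that reduces HEL cell proliferation by 50%.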

MDCK [3] = experiment: Minimum inhibitory concentration required for antiviral activity to reduce Influenza A virus (Ishikawa) induced cytopathicity in Madin-Darby canine kidney cells (MDCK); details: Canis lupus familiaris; summary of the method: as §1
HEL [4] = experiment: Minimum inhibitory concentration required for antiviral activity to reduce TK Varicella Zoster virus (VZV) (07/1) induced cytopathicity in human embryonic lung cells (HEL)
HEL [5] = experiment: Minimum inhibitory concentration required for antiviral activity to reduce Cytomegalovirus (CMV) (Davis) induced cytopathicity in human embryonic lung cells (HEL); summary of the method: as §1
[6] = tested on: Respiratory syncytial virus; experiment: Minimum inhibitory concentration required for antiviral activity to reduce Respiratory syncytial virus (RSV) (Long) induced cytopathicity in human carcinoma cells (HeLa); summary of the method: as §1
Human alphaherpesvirus 1 = experiment: Minimum inhibitory concentration required for antiviral activity to reduce TK-HSV-1 (B2006) induced cytopathicity in human embryonic skin-muscle cells (ESM); summary of the method: as §1
MDCK [7] = experiment: Minimum inhibitory concentration to reduce cytopathicity by 50% in morphology of Madin-Darby canine kidney cells (MDCK); details: Canis lupus familiaris
[8] = tested on: Vesicular stomatitis virus; experiment: Minimum inhibitory concentration required for antiviral activity to reduce Vesicular stomatitis virus (VSV) induced cytopathicity in human embryonic skin-muscle cells (ESM); summary of the method: as §1
Vaccinia virus = experiment: Minimum inhibitory concentration required for antiviral activity to reduce Vaccinia virus (VV) induced cytopathicity in human embryonic skin-muscle cells (ESM); details: Orthopoxvirus vaccinia; summary of the method: as §1
HEL [9] = experiment: Minimum inhibitory concentration required for antiviral activity to reduce Varicella Zoster virus (VZV) (Oka) induced cytopathicity in human embryonic lung cells (HEL)
HEL [10] = experiment: Minimum inhibitory concentration required for antiviral activity to reduce Cytomegalovirus (CMV) (AD-169) induced cytopathicity in human embryonic lung cells (HEL); summary of the method: as §1
HeLa = experiment: Minimum inhibitory concentration to reduce cytopathicity by 50% in morphology of human carcinoma cells (HeLa)
Summary of the method: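 Cytotoxicity endpoint is the minimum compound concentration that causes a microscopically detectable alteration of normal host cell morphology.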

CCCCC/C=C\c1nc2c(N)ncnc2n1[C@H]1C[C@H](O)[C@@H](CO)O1
MIC (ESM): > 100 µg/mL | MIC (MDCK [1]): > 100 µg/mL | MIC (HEL [2]): 20 µg/mL (≈ 57.6 µM) | MIC (MDCK [3]): 12 µg/mL (≈ 34.5 µM) | MIC (HEL [4]): 10 µg/mL (≈ 28.8 µM) | MIC (HEL [5]): 20 µg/mL (≈ 57.6 µM) | MIC [6]: 14 µg/mL (≈ 40.3 µM) | MIC (Human alphaherpesvirus 1): > 40 µg/mL | MIC (MDCK [7]): 100 µg/mL (≈ 288 µM) | MIC [8]: > 40 µg/mL | MIC (Vaccinia virus): 20 µg/mL (≈ 57.6 µM) | MIC (HEL [9]): 15 µg/mL (≈ 43.2 µM) | MIC (HEL [10]): 30 µg/mL (≈ 86.4 µM) | MIC (HeLa): 100 µg/mL (≈ 288 µM)

CCCC#Cc1nc2c(N)ncnc2n1[C@H]1C[C@H](O)[C@@H](CO)O1
MIC (ESM): 400 µg/mL (≈ 1260 µM) | MIC (MDCK [1]): > 100 µg/mL | MIC (HEL [2]): 10 µg/mL (≈ 31.5 µM) | MIC (MDCK [3]): 30 µg/mL (≈ 94.5 µM) | MIC (HEL [4]): 20 µg/mL (≈ 63 µM) | MIC (HEL [5]): 10 µg/mL (≈ 31.5 µM) | MIC [6]: > 100 µg/mL | MIC (Human alphaherpesvirus 1): 100 µg/mL (≈ 315 µM) | MIC (MDCK [7]): 100 µg/mL (≈ 315 µM) | MIC [8]: 70 µg/mL (≈ 221 µM) | MIC (Vaccinia virus): 150 µg/mL (≈ 473 µM) | MIC (HEL [9]): 40 µg/mL (≈ 126 µM) | MIC (HEL [10]): 10 µg/mL (≈ 31.5 µM) | MIC (HeLa): 100 µg/mL (≈ 315 µM)

CC#Cc1nc2c(N)ncnc2n1[C@H]1C[C@H](O)[C@@H](CO)O1
MIC (ESM): > 400 µg/mL | MIC (MDCK [1]): > 200 µg/mL | MIC (HEL [2]): 40 µg/mL (≈ 138 µM) | MIC (MDCK [3]): > 200 µg/mL | MIC (HEL [4]): 40 µg/mL (≈ 138 µM) | MIC (HEL [5]): 20 µg/mL (≈ 69.1 µM) | MIC [6]: > 200 µg/mL | MIC (Human alphaherpesvirus 1): 150 µg/mL (≈ 519 µM) | MIC (MDCK [7]): > 200 µg/mL | MIC [8]: 150 µg/mL (≈ 519 µM) | MIC (Vaccinia virus): 300 µg/mL (≈ 1040 µM) | MIC (HEL [9]): 40 µg/mL (≈ 138 µM) | MIC (HEL [10]): 20 µg/mL (≈ 69.1 µM) | MIC (HeLa): > 200 µg/mL

O=c1[nH]c(=O)n([C@H]2C[C@H](O)[C@@H](CO)O2)cc1/C=C/Br [BRIVUDINE]
MIC (ESM): > 400 µg/mL | MIC (HEL [2]): > 200 µg/mL | MIC (HEL [4]): > 10 µg/mL | MIC (HEL [5]): 70 µg/mL (≈ 210 µM) | MIC (Human alphaherpesvirus 1): > 200 µg/mL | MIC [8]: > 400 µg/mL | MIC (Vaccinia virus): 2 µg/mL (≈ 6 µM) | MIC (HEL [9]): 0.004 µg/mL (≈ 0.012 µM) | MIC (HEL [10]): 70 µg/mL (≈ 210 µM)

CCCCCCCc1nc2c(N)ncnc2n1[C@H]1C[C@H](O)[C@@H](CO)O1
MIC (ESM): > 100 µg/mL | MIC (MDCK [1]): > 100 µg/mL | MIC (HEL [2]): 13 µg/mL (≈ 37.2 µM) | MIC (MDCK [3]): 20 µg/mL (≈ 57.2 µM) | MIC (HEL [4]): 6 µg/mL (≈ 17.2 µM) | MIC (HEL [5]): 4 µg/mL (≈ 11.4 µM) | MIC [6]: 20 µg/mL (≈ 57.2 µM) | MIC (Human alphaherpesvirus 1): > 40 µg/mL | MIC (MDCK [7]): 100 µg/mL (≈ 286 µM) | MIC [8]: > 40 µg/mL | MIC (Vaccinia virus): 20 µg/mL (≈ 57.2 µM) | MIC (HEL [9]): 10 µg/mL (≈ 28.6 µM) | MIC (HEL [10]): 4 µg/mL (≈ 11.4 µM) | MIC (HeLa): 100 µg/mL (≈ 286 µM)

CCCc1nc2c(N)ncnc2n1[C@H]1C[C@H](O)[C@@H](CO)O1
MIC (ESM): > 400 µg/mL | MIC (MDCK [1]): > 200 µg/mL | MIC (HEL [2]): 170 µg/mL (≈ 580 µM) | MIC (MDCK [3]): > 200 µg/mL | MIC (HEL [4]): 7 µg/mL (≈ 23.9 µM) | MIC (HEL [5]): 20 µg/mL (≈ 68.2 µM) | MIC [6]: > 200 µg/mL | MIC (Human alphaherpesvirus 1): > 300 µg/mL | MIC (MDCK [7]): > 200 µg/mL | MIC [8]: 400 µg/mL (≈ 1360 µM) | MIC (Vaccinia virus): 70 µg/mL (≈ 239 µM) | MIC (HEL [9]): 20 µg/mL (≈ 68.2 µM) | MIC (HEL [10]): 20 µg/mL (≈ 68.2 µM) | MIC (HeLa): > 200 µg/mL

Nc1nc2c(ncn2COCCO)c(=O)[nH]1 [ACYCLOVIR]
MIC (ESM): > 400 µg/mL | MIC (HEL [2]): > 200 µg/mL | MIC (HEL [5]): 50 µg/mL (≈ 222 µM) | MIC (Human alphaherpesvirus 1): 100 µg/mL (≈ 444 µM) | MIC [8]: > 400 µg/mL | MIC (Vaccinia virus): > 400 µg/mL | MIC (HEL [10]): 35 µg/mL (≈ 155 µM)
